ChEMBL document CHEMBL1123326, “Sequentially labile water-soluble prodrugs of alprazolam” (J Med Chem, 1986)

Columns and labels:
[1] = target: T1, GABA-A receptor; anion channel (Mus musculus) (UniProt Q8BHJ7+P26048+Q8QZW7+P50571+Q9R0Y8+P22723+A2AMW3+P62812+Q9JLF1+P26049+P22933+Q9D6F4+P63080+P27681+P16305); assay: Ex vivo displacement of [3H]flunitrazepam from mouse GABA-A benzodiazepine receptor at 10 uM/kg iv dose; type: organism-based
In short: (§1)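 Mice dosed iv by tail vein (drugs in 0.9% NaCl, or 2% ethanol for parent; controls given vehicle); decapitated 30 min later (dose-response) or at 1, 3, 10, 30, 60 min (time course). Brain minus cerebellum homogenized in 50 vol 0.05 M Tris pH 7.4, 4 °C; incubated with ~0.77 nM [3H]flunitrazepam final, 30 min, 25 °C; GF/B filtration, scintillation counting. Mean of four measurements.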

[2] = target: T1, GABA-A receptor; anion channel (Mus musculus); assay: Ex vivo displacement of [3H]flunitrazepam from mouse GABA-A benzodiazepine receptor at 3 uM/kg iv dose; type: organism-based; in short: as §1
[3] = target: T1, GABA-A receptor; anion channel (Mus musculus); assay: Ex vivo inhibition of [3H]flunitrazepam binding to mouse GABA-A benzodiazepine receptor; type: functional; in short: as §1
[4] = target: T1, GABA-A receptor; anion channel (Mus musculus); assay: Ex vivo displacement of [3H]flunitrazepam from mouse GABA-A benzodiazepine receptor at 1 uM/kg iv dose; type: organism-based; in short: as §1
[5] = target: T1, GABA-A receptor; anion channel (Mus musculus); assay: Ex vivo displacement of [3H]flunitrazepam from mouse GABA-A benzodiazepine receptor at 30 uM/kg iv dose (Range 5-10%); type: organism-based; in short: as §1
[6] = Half-life period at 37 degrees C; type: ADME

Row | SMILES | Control [1] | Control [2] | ED50 [3] | Control [4] | Control [5] | half-life [6]
1 | Cc1nnc(CNC(=O)C(N)CC(C)C)n1-c1ccc(Cl)cc1C(=O)c1ccccc1 (configuration not stated) | 25% | 60% | 6 µmol/kg | 82% | 10% | 1 h
2 | Cc1nnc(CNC(=O)CCCN)n1-c1ccc(Cl)cc1C(=O)c1ccccc1 | 20% | 51% | 320 µmol/kg | 80% | 10% | –
3 | Cc1nnc(CNC(=O)CN)n1-c1ccc(Cl)cc1C(=O)c1ccccc1 | 3% | 50% | 9 µmol/kg | 65% | – | 4.33 h
4 | Cc1nnc2n1-c1ccc(Cl)cc1C(c1ccccc1)=NC2 | – | – | 2.9 µmol/kg | – | – | –
